Data from ChEMBL document CHEMBL1275441, “Effect of impaired renal function on the pharmacokinetics of tomopenem (RO4908463/CS-023), a novel carbapenem” (Antimicrob Agents Chemother, 2008).

Experiments:
Conditions in all cases: in vivo
[1] = test system: Homo sapiens; assay: Renal clearance in human with creatinine clearance of => 80 ml/min assessed as RO4957463 level at 1500 mg, iv administered as single dose after 24 hrs; assay type: ADME, organism-based, Kidney
In short: (§1)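 Single 1,500 mg i.v. infusion over 60 min, with 8 subjects per renal-function group (CL_CR by Cockcroft-Gault at screening). Urine was collected at 0–6, 6–12 and 12–24 h, volume and pH recorded, and aliquots mixed 1:1 with 0.5 M MOPS. Samples were frozen at −70°C, protected from light, and assayed by a validated method. CL_R = A_e24/AUC₂₄.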

[2] = test system: Homo sapiens; assay: Renal clearance in human with creatinine clearance of 50-79 ml/min assessed as RO4957463 level at 1500 mg, iv administered as single dose after 24 hrs; assay type: ADME, organism-based, Kidney; in short: as §1
[3] = test system: Homo sapiens; assay: Renal clearance in human with creatinine clearance of 30-49 ml/min assessed as RO4957463 level at 1500 mg, iv administered as single dose after 24 hrs; assay type: ADME, organism-based, Kidney
In short: (§2)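 After a single 1,500 mg i.v. infusion over 60 min, urine was collected 0–6, 6–12 and 12–24 h post-dose, with volume and pH recorded. Aliquots were mixed 1:1 with 0.5 M MOPS, protected from light and frozen at −70°C. Parent and metabolite were assayed by a validated method. CLR = Ae24/plasma AUC24. n = 8 per group, mean ± SD.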

[4] = test system: Homo sapiens; assay: Renal clearance in human with creatinine clearance of =< 30 ml/min assessed as RO4957463 level at 1500 mg, iv administered as single dose after 24 hrs; assay type: ADME, organism-based, Kidney; in short: as §1
[5] = test system: Homo sapiens; assay: Drug excretion in human with creatinine clearance of => 80 ml/min assessed as RO4957463 level at 1500 mg, iv administered as single dose after 24 hrs; assay type: ADME, organism-based; in short: as §2
[6] = test system: Homo sapiens; assay: Drug excretion in human with creatinine clearance of 50-79 ml/min assessed as RO4957463 level at 1500 mg, iv administered as single dose after 24 hrs; assay type: ADME, organism-based; in short: as §2
[7] = test system: Homo sapiens; assay: Drug excretion in human with creatinine clearance of 30-49 ml/min assessed as RO4957463 level at 1500 mg, iv administered as single dose after 24 hrs; assay type: ADME, organism-based; in short: as §2
[8] = test system: Homo sapiens; assay: Drug excretion in human with creatinine clearance of =< 30 ml/min assessed as RO4957463 level at 1500 mg, iv administered as single dose after 24 hrs; assay type: ADME, organism-based; in short: as §2
[9] = test system: Homo sapiens; assay: Dose normalized excretion in human with creatinine clearance of => 80 ml/min assessed as RO4957463 level at 1500 mg, iv administered as single dose after 24 hrs; assay type: ADME, organism-based; in short: as §2
[10] = test system: Homo sapiens; assay: Dose normalized excretion in human with creatinine clearance of 50-79 ml/min assessed as RO4957463 level at 1500 mg, iv administered as single dose after 24 hrs; assay type: ADME, organism-based; in short: as §2
[11] = test system: Homo sapiens; assay: Dose normalized excretion in human with creatinine clearance of 30-49 ml/min assessed as RO4957463 level at 1500 mg, iv administered as single dose after 24 hrs; assay type: ADME, organism-based; in short: as §2
[12] = test system: Homo sapiens; assay: Dose normalized excretion in human with creatinine clearance of =< 30 ml/min assessed as RO4957463 level at 1500 mg, iv administered as single dose after 24 hrs; assay type: ADME, organism-based; in short: as §2

Compound: C[C@@H]1[C@H]([C@H](C(=O)O)[C@@H](C)O)N=C(C(=O)O)[C@H]1S[C@H]1C[C@@H](C(=O)N2CC[C@H](NC(=O)CNC(=N)N)C2)N(C)C1
- CL_renal [1]: 13.2 L/h
- CL_renal [2]: 8.27 L/h
- CL_renal [3]: 3.91 L/h
- CL_renal [4]: 1.01 L/h
- Activity [5]: 240 mg
- Activity [6]: 279 mg
- Activity [7]: 281 mg
- Activity [8]: 194 mg
- Activity [9]: 16%
- Activity [10]: 18.6%
- Activity [11]: 18.7%
- Activity [12]: 13.1%
